Experimental data as given in ChEMBL document CHEMBL2086331, “Novel triazolopyridylbenzamides as potent and selective p38α inhibitors” (Bioorg Med Chem Lett, 2012).

Experiments:
[1] = Volume of distribution at steady state in beagle dog at 1 mg/kg, iv; assay type: ADME, organism-based, Canis lupus familiaris; parameters: dose 1 mg/kg, route intravenous; details: in vivo, read-out: Vdss
Procedure, shortened: (§1)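 Beagle dogs dosed 1 mg/kg iv or 1 mg/kg po; pharmacokinetic parameters reported as mean values of n = 2 animals.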

[2] = Oral bioavailability in beagle dog at 1 mg/kg; assay type: ADME, organism-based, Canis lupus familiaris; details: in vivo; procedure, shortened: as §1
[3] = target: Proto-oncogene tyrosine-protein kinase receptor Ret (Homo sapiens, UniProt P07949); test: Inhibition of RET
in vitro = details: human, Caco-2
CHO [4] = test: Toxicity against CHO cells; assay type: cell-based, Cricetulus griseus; details: chinese hamster
[5] = AUC in Wistar rat at 10 mg/kg, po; assay type: ADME, organism-based; parameters: dose 10 mg/kg, route oral; details: plasma
Procedure, shortened: (§2)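 Wistar rats, single dose either iv 1 mg/kg in 40% PEG + 0.4% HCl 1 N, or oral 10 mg/kg in 0.5% methylcellulose + 0.1% Tween 80; plasma PK parameters reported as mean values (n = 2).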

[6] = Clearance in beagle dog at 1 mg/kg, iv; assay type: ADME, organism-based, Canis lupus familiaris; parameters: dose 1 mg/kg, route intravenous; details: in vivo; procedure, shortened: as §1
CHO [7] = test: Cytotoxicity against CHO cells at 200 uM; assay type: cell-based, Cricetulus griseus; details: chinese hamster
Rattus norvegicus [8] = test: Antiarthritic effect in rat adjuvant-induced arthritis model assessed as inhibition of right paw edema at 3 mg/kg, po dosed daily during last 10 days of test; assay type: functional; details: 240 h
Procedure, shortened: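 Arthritis induced by complete Freund's adjuvant injected into left hind paw; oral compound daily over final 10 days of protocol; right (non-injected) paw volume monitored, result as % inhibition of oedema.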

[9] = Passive permeability from basolateral to apical side in human Caco2 cells at 12.5 uM; assay type: ADME, cell-based; details: Caco-2, read-out: permeability
Procedure, shortened: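 Caco-2 monolayer, test compound 12.5 µM; passive apparent permeability measured in both AB and BA directions, reported in 10^-6 cm/s.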

Cytochrome P450 2D6 = Cytochrome P450 2D6 (Homo sapiens, UniProt P10635); test: Inhibition of CYP2D6 at < 25 uM; assay type: ADME
[10] = AUC in beagle dog at 1 mg/kg, po; assay type: ADME, organism-based, Canis lupus familiaris; parameters: dose 1 mg/kg, route oral; details: plasma; procedure, shortened: as §1
[11] = Clearance in Wistar rat at 1 mg/kg, iv; assay type: ADME, organism-based; parameters: dose 1 mg/kg, route intravenous; details: in vivo; procedure, shortened: as §2
[12] = Cmax in beagle dog at 1 mg/kg, po; assay type: ADME, organism-based, Canis lupus familiaris; parameters: dose 1 mg/kg, route oral; details: in vivo; procedure, shortened: as §1
[13] = Cmax in Wistar rat at 10 mg/kg, po; assay type: ADME, organism-based; parameters: dose 10 mg/kg, route oral; details: in vivo; procedure, shortened: as §2
Rattus norvegicus [14] = test: Inhibition of TNFalpha release in rat LPS-induced endotoxemia model dosed orally 1 hr prior to LPS challenge and measured 1.5 hrs post LPS challenge; assay type: functional; details: po
Procedure, shortened: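 Rats given compound orally 1 h before LPS challenge to induce endotoxemia; plasma TNFα quantified 1.5 h after LPS, at peak TNF production.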

Cytochrome P450 3A4 = Cytochrome P450 3A4 (Homo sapiens, UniProt P08684); test: Inhibition of CYP3A4 at < 25 uM; assay type: ADME
[15] = Volume of distribution at steady state in Wistar rat at 1 mg/kg, iv; assay type: ADME, organism-based; parameters: dose 1 mg/kg, route intravenous; details: in vivo, read-out: Vdss; procedure, shortened: as §2
[16] = Oral bioavailability in Wistar rat at 10 mg/kg; assay type: ADME, organism-based; details: in vivo; procedure, shortened: as §2
[17] = Half life in Wistar rat at 1 mg/kg, iv; assay type: ADME, organism-based; parameters: dose 1 mg/kg, route intravenous; details: in vivo; procedure, shortened: as §2
[18] = Half life in beagle dog at 1 mg/kg, iv; assay type: ADME, organism-based, Canis lupus familiaris; parameters: dose 1 mg/kg, route intravenous; details: in vivo; procedure, shortened: as §1
Cytochrome P450 2C9 = Cytochrome P450 2C9 (Homo sapiens, UniProt P11712); test: Inhibition of CYP2C9 at < 25 uM; assay type: ADME
[19] = Protein binding in rat plasma; assay type: ADME, cell-free; details: read-out: PPB (converted)
[20] = AUC in beagle dog at 1 mg/kg, iv; assay type: ADME, organism-based, Canis lupus familiaris; parameters: dose 1 mg/kg, route intravenous; details: plasma; procedure, shortened: as §1
Blood = test: Inhibition of LPS-induced TNFalpha production in human whole blood; assay type: functional, tissue-based
[21] = Stability in rat hepatic microsomes assessed as compound turnover at 5 uM incubated for 30 mins in presence of NADPH; assay type: ADME; details: liver microsomes, read-out: Drug degradation
Procedure, shortened: (§3)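 Rat or human hepatic microsomes (1 mg/mL) with NADPH, test compound 5 µM, 30 min at 37 °C; readout is % turnover of parent.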

Cytochrome P450 1A2 = target: T1, Cytochrome P450 1A2 (Homo sapiens, UniProt P05177); test: Inhibition of CYP1A2 at < 25 uM; assay type: ADME
T1 sequence (P05177 whole entry): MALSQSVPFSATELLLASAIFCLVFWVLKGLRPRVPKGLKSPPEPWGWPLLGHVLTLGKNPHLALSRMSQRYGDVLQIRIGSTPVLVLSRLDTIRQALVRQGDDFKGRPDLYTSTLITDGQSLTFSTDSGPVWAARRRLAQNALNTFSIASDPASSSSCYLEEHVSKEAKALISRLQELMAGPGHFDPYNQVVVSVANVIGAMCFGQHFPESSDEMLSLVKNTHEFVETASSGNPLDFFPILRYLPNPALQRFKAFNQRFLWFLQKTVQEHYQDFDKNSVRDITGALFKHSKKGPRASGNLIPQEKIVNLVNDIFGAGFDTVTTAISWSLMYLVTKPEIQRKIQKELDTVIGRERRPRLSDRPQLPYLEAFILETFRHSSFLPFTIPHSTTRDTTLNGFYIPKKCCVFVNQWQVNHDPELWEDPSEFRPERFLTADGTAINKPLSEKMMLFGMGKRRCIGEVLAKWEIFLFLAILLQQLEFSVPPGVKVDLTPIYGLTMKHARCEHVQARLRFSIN

[22] = AUC in Wistar rat at 1 mg/kg, iv; assay type: ADME, organism-based; parameters: dose 1 mg/kg, route intravenous; details: plasma; procedure, shortened: as §2
[23] = Protein binding in human plasma; assay type: ADME, cell-free; details: read-out: PPB (converted)
[24] = Stability in human hepatic microsomes assessed as compound turnover at 5 uM incubated for 30 mins in presence of NADPH; assay type: ADME; details: liver microsomes, read-out: Drug degradation; procedure, shortened: as §3
Cytochrome P450 2C19 = Cytochrome P450 2C19 (Homo sapiens, UniProt P33261); test: Inhibition of CYP2C19 at < 25 uM; assay type: ADME
Chain of Cytochrome P450 2C19 (P33261 whole entry): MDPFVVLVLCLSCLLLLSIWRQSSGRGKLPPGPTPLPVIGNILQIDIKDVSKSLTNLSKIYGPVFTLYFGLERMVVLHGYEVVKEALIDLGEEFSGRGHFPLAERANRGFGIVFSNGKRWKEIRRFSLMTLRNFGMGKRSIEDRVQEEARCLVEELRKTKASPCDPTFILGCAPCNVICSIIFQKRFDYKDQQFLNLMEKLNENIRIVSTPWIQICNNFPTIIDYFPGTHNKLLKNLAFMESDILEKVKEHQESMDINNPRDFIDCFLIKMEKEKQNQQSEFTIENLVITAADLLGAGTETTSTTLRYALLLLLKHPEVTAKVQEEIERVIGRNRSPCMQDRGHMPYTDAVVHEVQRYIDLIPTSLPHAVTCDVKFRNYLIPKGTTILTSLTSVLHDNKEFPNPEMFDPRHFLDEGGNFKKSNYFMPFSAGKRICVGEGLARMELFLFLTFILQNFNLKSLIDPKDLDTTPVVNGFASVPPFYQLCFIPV

Chain of Cytochrome P450 2C9 (P11712 whole entry): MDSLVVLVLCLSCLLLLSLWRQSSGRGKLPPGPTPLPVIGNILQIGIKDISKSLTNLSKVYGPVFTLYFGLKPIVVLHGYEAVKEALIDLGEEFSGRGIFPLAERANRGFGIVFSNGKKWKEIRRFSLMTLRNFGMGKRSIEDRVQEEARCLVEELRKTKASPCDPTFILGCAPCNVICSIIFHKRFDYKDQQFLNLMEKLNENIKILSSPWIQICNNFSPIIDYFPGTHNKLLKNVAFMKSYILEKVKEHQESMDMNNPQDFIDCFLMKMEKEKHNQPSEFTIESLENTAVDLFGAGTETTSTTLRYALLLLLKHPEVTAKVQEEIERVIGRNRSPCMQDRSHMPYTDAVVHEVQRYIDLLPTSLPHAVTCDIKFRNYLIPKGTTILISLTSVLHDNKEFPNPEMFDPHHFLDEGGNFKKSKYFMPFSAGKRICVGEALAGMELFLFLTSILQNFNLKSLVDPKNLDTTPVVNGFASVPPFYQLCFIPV
Chain of Cytochrome P450 2D6 (P10635 whole entry): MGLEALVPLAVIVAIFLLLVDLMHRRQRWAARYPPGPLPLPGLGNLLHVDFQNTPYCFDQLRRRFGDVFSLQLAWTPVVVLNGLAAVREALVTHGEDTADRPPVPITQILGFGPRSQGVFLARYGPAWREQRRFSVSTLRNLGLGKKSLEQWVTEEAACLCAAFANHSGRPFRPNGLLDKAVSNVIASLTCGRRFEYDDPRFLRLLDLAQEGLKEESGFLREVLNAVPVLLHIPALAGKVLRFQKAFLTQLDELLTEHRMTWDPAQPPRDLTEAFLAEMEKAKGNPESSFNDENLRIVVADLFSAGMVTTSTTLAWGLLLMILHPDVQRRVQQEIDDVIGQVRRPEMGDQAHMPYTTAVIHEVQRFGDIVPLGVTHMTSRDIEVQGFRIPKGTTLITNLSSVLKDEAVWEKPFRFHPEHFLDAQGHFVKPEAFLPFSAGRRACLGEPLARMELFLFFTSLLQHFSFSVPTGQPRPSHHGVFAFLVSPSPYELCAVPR
Chain of Proto-oncogene tyrosine-protein kinase receptor Ret (P07949 whole entry): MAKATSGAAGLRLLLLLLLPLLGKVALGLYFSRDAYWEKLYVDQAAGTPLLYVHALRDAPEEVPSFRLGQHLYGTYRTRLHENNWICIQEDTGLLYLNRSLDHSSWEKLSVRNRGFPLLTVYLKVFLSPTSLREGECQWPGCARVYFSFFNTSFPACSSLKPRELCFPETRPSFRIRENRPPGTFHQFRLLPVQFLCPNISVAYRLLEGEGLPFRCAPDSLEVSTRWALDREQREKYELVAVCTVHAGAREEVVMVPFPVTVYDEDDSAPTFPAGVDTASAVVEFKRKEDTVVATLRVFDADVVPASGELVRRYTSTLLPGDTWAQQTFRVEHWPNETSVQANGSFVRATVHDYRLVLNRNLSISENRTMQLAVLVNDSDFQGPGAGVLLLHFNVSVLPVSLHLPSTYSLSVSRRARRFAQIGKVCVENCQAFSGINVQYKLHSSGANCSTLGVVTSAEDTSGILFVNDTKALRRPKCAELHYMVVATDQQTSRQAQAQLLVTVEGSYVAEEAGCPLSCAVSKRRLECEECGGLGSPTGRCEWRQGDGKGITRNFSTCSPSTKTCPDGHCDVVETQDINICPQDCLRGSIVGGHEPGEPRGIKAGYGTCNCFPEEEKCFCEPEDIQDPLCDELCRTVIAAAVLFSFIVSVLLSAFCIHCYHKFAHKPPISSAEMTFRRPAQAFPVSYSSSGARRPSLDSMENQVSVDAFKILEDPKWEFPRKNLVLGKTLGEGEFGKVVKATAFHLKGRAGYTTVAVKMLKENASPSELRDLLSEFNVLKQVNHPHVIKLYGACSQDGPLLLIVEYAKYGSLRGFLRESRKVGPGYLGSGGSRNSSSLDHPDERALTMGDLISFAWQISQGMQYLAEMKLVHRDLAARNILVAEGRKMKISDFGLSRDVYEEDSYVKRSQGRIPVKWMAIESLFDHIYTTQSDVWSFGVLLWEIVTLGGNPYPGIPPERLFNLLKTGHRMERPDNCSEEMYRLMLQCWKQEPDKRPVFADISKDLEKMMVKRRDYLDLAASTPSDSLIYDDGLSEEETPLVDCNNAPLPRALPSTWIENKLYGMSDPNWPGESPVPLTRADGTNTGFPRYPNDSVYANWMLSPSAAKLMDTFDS
Chain of Cytochrome P450 3A4 (P08684 whole entry): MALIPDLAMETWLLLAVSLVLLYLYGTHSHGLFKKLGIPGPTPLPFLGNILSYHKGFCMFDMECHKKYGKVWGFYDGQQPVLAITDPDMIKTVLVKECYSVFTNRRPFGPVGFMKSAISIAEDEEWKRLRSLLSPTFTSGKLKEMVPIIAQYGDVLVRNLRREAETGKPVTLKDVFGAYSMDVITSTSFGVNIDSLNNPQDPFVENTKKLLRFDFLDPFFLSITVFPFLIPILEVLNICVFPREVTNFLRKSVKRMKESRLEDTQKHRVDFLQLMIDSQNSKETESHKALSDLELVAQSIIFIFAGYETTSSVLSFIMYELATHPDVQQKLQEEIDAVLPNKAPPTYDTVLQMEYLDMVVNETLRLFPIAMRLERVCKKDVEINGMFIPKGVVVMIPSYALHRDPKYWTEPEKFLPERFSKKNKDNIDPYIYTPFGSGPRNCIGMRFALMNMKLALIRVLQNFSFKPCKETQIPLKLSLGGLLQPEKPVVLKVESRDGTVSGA

Cc1c(F)cc(C(=O)NC2CC2)cc1-c1c(F)cn2c(C(C)(C)C)nnc2c1F
Vd [1]: 1.6 L/kg
bioavailability [2]: 79%
IC50 [3]: 2000 nM
Papp A→B at 12.5 µM (in vitro): 41 ×10⁻⁶ cm/s
Activity (CHO [4]): Non-toxic
AUC [5]: 38600 ng·h/mL
clearance [6]: 2.7 mL/min/kg
Activity (CHO [7]): 33%
inhibition in vivo at 3 mg/kg (Rattus norvegicus [8]): 67%
Papp B→A at 12.5 µM [9]: 25 ×10⁻⁶ cm/s
inhibition (INH) (Cytochrome P450 2D6): Not Active
AUC [10]: 5060 ng·h/mL
clearance [11]: 2.3 mL/min/kg
Cmax [12]: 185 ng/mL
Cmax [13]: 3470 ng/mL
ED50 (Rattus norvegicus [14]): 1.36 mg/kg
inhibition (INH) (Cytochrome P450 3A4): Not Active
Vd [15]: 0.57 L/kg
bioavailability [16]: 50%
half-life [17]: 3.3 h
half-life [18]: 7.3 h
inhibition (INH) (Cytochrome P450 2C9): Not Active
fraction unbound [19]: 0.25
AUC [20]: 6440 ng·h/mL
IC50 (Blood): 116 nM
metabolised at 0.5 h, 5 µM [21]: < 5%
inhibition (INH) (Cytochrome P450 1A2): Not Active
AUC [22]: 8010 ng·h/mL
fraction unbound [23]: 0.21
metabolised at 0.5 h, 5 µM [24]: 6%
inhibition (INH) (Cytochrome P450 2C19): Not Active
